From PubChem BioAssay
Shown are actives, neighbours in structure and some others; about 6.8% of the full set was active somewhere.
ALR inh: human ALR oxidase inhibition via reduced H2O2. inhibition, % (concentration not given with the values). P55789. AID 485317. hit rate 3.8% among 290,000. purified ALR, DTT oxidation, H2O2 HRP-luminol luminescence;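 active = mean replicate inhibition above about 79%, with every replicate also reaching it, limit read from the data; inconclusive = only one of the two criteria met; inactive = mean below limit and not every replicate reaching it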
Target sequence (P55789 whole entry, looked up): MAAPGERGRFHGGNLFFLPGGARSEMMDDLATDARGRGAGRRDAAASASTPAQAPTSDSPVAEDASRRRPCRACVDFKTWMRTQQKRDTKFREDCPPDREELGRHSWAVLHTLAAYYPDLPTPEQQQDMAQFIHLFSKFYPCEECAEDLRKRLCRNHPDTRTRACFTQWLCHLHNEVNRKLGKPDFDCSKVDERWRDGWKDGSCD
core dimer inh: blocks dimerization of HCV core protein; AID 1899; inhibition, % at 5 µM; hit rate 0.33% among 300,000; TR-FRET GST/Flag-core106 dimerization, 1536-well;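 active = inhibition above the mean of all tested compounds plus 3 SD, set per screening campaign, cut at about 45% in these data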
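assay system = GST-tagged and Flag-tagged HCV core protein residues 1-106 | controls = unlabelled core106 and no-GST-core106 wells | incubation = compound-protein-antibody incubation 4 h at 22.5 °C | probe or stimulus = Eu donor and XL665 acceptor anti-tag antibodies | read-out = % inhibition based on acceptor/donor emission ratio | signal = TR-FRET 671 and 617 nm emission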
AI-2 QS mod: Vibrio harveyi AI-2 quorum sensing modulation. Vibrio harveyi JMH597 AI-2 luminescence/OD600 ratio, 9 h; hits give low values; strain lacks LuxN and CqsS sensors; 0 = neutral-control median. hit rate 0.4% among 300,000. AID 2094. activity change, % at 7.5 µM; in the data active = activity change below about -75%, passing the limit was not always enough; inconclusive = no clear call, values can overlap the other calls;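 also: luminescence divided by OD600 gain over 9 h not by final OD600 alone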
PHOSPHO1 block: inhibitors of human PHOSPHO1 phosphatase; Q8TCT1; recombinant PHOSPHO1, absorbance phosphatase assay; inhibition, % at 13.3 µM; hit rate 1.1% among 290,000; AID 1565; in the data active = inhibition above about 60%
Target sequence (Q8TCT1 whole entry, looked up): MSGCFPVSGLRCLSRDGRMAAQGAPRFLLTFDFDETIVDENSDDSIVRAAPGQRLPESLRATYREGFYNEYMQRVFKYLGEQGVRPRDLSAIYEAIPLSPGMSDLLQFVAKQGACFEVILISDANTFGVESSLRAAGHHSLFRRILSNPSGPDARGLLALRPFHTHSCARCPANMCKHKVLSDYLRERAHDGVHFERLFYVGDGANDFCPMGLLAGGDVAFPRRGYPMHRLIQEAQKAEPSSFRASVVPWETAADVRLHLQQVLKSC
HSF-1 act: increases HSF-1 driven luciferase reporter signal. NIH3T3-HGL HSF-1 luciferase reporter, MG132, 8 h; 100% = twice DMSO control signal. activation, % at 9 µM. hit rate 1.7% among 300,000;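 active = mean replicate activation of at least 50% with a set share of replicates each reaching 50%; inconclusive = only one of those two conditions met; inactive = mean below 50% and too few replicates reaching it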
HSF1 inh: HSF1 inhibition; NIH3T3-HGL HSE-luciferase, MG132-induced, luminescence 8 h; hits give low values; activity change, negative = inhibition, % at 7.5 µM (by protocol); hit rate 0.77% among 300,000; AID 2098;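 active = more than half of replicate wells show activity change below -50%, luminescence cut by over half; inconclusive = some wells, but at most half, below -50%; inactive = no replicate well below -50%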;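 also: luciferase reports HSF-1 transcriptional activity via heat shock element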
A number is an active result.

For Cc1ccc(S(=O)(=O)N2CCCC2=O)c(C)c1N(C)S(C)(=O)=O the results were ALR inh inactive, core dimer inh inactive, AI-2 QS mod inactive, HSF-1 act inactive and HSF1 inh inactive.
`Cc1ccccc1N1C(=O)CC(Sc2nnc(-c3ccccc3)o2)C1=O` (stereo unspecified) gave ALR inh inactive, core dimer inh inactive, AI-2 QS mod inactive, PHOSPHO1 block 81.2, HSF-1 act inconclusive and HSF1 inh inactive.
`Cc1nc(NC(=O)CSc2nnnn2C)sc1C` gave ALR inh inactive, core dimer inh inactive, AI-2 QS mod inactive, PHOSPHO1 block inactive, HSF-1 act inactive and HSF1 inh inactive.
COC(=O)NCC(c1ccco1)N1CCN(c2ccc(F)cc2)CC1 (stereo unspecified) was read as ALR inh 92, core dimer inh inactive, AI-2 QS mod inactive, PHOSPHO1 block inactive, HSF-1 act inactive and HSF1 inh inactive.
Screening C/C(O)=C\c1nc2ccccc2oc1=O returned ALR inh 95, core dimer inh inactive, AI-2 QS mod inactive, PHOSPHO1 block inactive, HSF-1 act inactive and HSF1 inh inactive.
For CN(C)c1ccc(C=Nc2ccc(N(C)C)cc2)cc1 the results were ALR inh 97, core dimer inh inactive, AI-2 QS mod inactive, PHOSPHO1 block inactive, HSF-1 act inactive and HSF1 inh inactive.
For C=CCNC(=O)c1c(Br)cnn1-c1ccc(C)cc1 the results were ALR inh inactive, core dimer inh inactive, AI-2 QS mod inactive, PHOSPHO1 block inactive, HSF-1 act inactive and HSF1 inh inactive.
For Cn1c(SCc2ccccc2Cl)nc2ccccc21 the results were ALR inh inactive, core dimer inh inactive, AI-2 QS mod inactive, PHOSPHO1 block inactive, HSF-1 act 93 and HSF1 inh inactive.
For COC(=O)c1c(-c2ccc(C(C)(C)C)cc2)csc1NC(=O)C1C2CCC(O2)C1C(=O)O (stereo unspecified) the results were ALR inh inactive, core dimer inh inactive, AI-2 QS mod inactive, PHOSPHO1 block inactive, HSF-1 act inactive and HSF1 inh inactive.
`O=C(N/C(=C\c1cccnc1)C(=O)N1CCCCC1)c1cccc(Br)c1` gave core dimer inh inactive, AI-2 QS mod inactive, PHOSPHO1 block inactive, HSF-1 act inactive and HSF1 inh inactive.
For COc1ccc(N2C(=O)c3ccccc3NC2c2ccc(OC)c(Cn3cc([N+](=O)[O-])cn3)c2)cc1 (stereo unspecified) the results were ALR inh inactive, core dimer inh inactive, AI-2 QS mod inactive, PHOSPHO1 block inactive, HSF-1 act inactive and HSF1 inh -68.
`Cc1cccc(CCNC(=O)COc2cc(=O)n(C)c3ccccc23)c1` gave ALR inh inactive, core dimer inh inactive, AI-2 QS mod inactive, PHOSPHO1 block inactive, HSF-1 act inactive and HSF1 inh inactive.
`CC(C)NC(=O)N1CCN(c2ccncc2S(=O)(=O)N2CCOCC2)CC1` gave core dimer inh inactive, AI-2 QS mod inactive, PHOSPHO1 block inactive, HSF-1 act inactive and HSF1 inh inactive.
For COC(=O)C1=C(C)NC(C)=C(C(=O)OC)C1c1ccc(-c2cc(Cl)ccc2Cl)o1 the results were ALR inh inactive, core dimer inh inactive, AI-2 QS mod inactive, PHOSPHO1 block inactive, HSF-1 act inactive and HSF1 inh inactive.
For CCN(CC)c1ccc(/C=N/n2c(-c3ccccc3Br)n[nH]c2=S)cc1 the results were ALR inh 97, core dimer inh inactive, AI-2 QS mod inactive, PHOSPHO1 block inactive, HSF-1 act inactive and HSF1 inh inactive.
Cc1nc(NCCOc2ccccc2)sc1C(=O)Nc1ccccc1 was read as ALR inh inactive, core dimer inh inactive, AI-2 QS mod inactive, PHOSPHO1 block inactive, HSF-1 act inactive and HSF1 inh inactive.
For CCC(=O)Nc1c(S(=O)(=O)c2ccccc2)c2nc3ccccc3nc2n1C(C)c1ccccc1 (stereo unspecified) the results were ALR inh inactive, core dimer inh inactive, AI-2 QS mod inactive, PHOSPHO1 block inactive, HSF-1 act 83 and HSF1 inh inactive.
`c1ccc(CSc2nnc(-c3ccco3)n2Cc2ccco2)cc1` gave ALR inh inactive, core dimer inh inactive, AI-2 QS mod inactive, PHOSPHO1 block inactive, HSF-1 act 80 and HSF1 inh inactive.
Nc1nc(N)c(N=O)c(OCC2CCCCC2)n1 was read as ALR inh 92.5, core dimer inh inactive, AI-2 QS mod inactive, PHOSPHO1 block inactive, HSF-1 act inactive and HSF1 inh inactive.
Screening Cc1[nH]c2ccccc2c1-c1csc(NC(=O)CN2CCOCC2)n1 returned ALR inh inactive, core dimer inh inactive, AI-2 QS mod inactive, PHOSPHO1 block inactive, HSF-1 act inactive and HSF1 inh inactive.
Cn1nc(-c2ccc(Cl)cc2)c2cc(C(=O)N3CCN(C(=O)c4ccco4)CC3)sc21 was read as ALR inh inconclusive, core dimer inh inactive, AI-2 QS mod inactive, PHOSPHO1 block inactive, HSF-1 act inactive and HSF1 inh inactive.
Screening O=C(NCCN1CCOCC1)C1CCCN(S(=O)(=O)c2ccc(F)cc2)C1 (stereo unspecified) returned ALR inh inactive, core dimer inh inactive, AI-2 QS mod inactive, PHOSPHO1 block inactive, HSF-1 act inactive and HSF1 inh inactive.
For O=C(Nc1c(S(=O)(=O)c2ccc(Cl)cc2)csc1Br)c1ccccc1Cl the results were core dimer inh inactive, AI-2 QS mod inactive, PHOSPHO1 block inactive, HSF-1 act 54 and HSF1 inh inactive.
For O=C(/C=C/c1c[nH]c2ccccc12)c1ccccc1 the results were ALR inh inactive, core dimer inh inactive, AI-2 QS mod inactive, PHOSPHO1 block inactive, HSF-1 act inactive and HSF1 inh inactive.
For CCn1c(CSCc2ccc(F)cc2)nnc1SCC(=O)N1CCN(c2ccccc2)CC1 the results were ALR inh 97, core dimer inh inactive, AI-2 QS mod inactive, PHOSPHO1 block inactive, HSF-1 act inactive and HSF1 inh inactive.
`O=C(Cn1nc(-c2ccccc2)ccc1=O)N1CCOCC1` gave ALR inh inactive, core dimer inh inactive, AI-2 QS mod inactive, HSF-1 act inactive and HSF1 inh inactive.
Screening Cc1cc(/C=C2\NC(=O)NC2=O)c(C)n1-c1cccnc1 returned ALR inh inactive, core dimer inh inactive, AI-2 QS mod inactive, PHOSPHO1 block inactive, HSF-1 act inactive and HSF1 inh inactive.
COc1cc(CNc2ccc(N3CCOCC3)cc2)cc(Br)c1OC was read as ALR inh 98.3, core dimer inh inactive, AI-2 QS mod inactive, PHOSPHO1 block inactive, HSF-1 act inactive and HSF1 inh inactive.
`COc1cc(C(=O)Nc2c(C(=O)O)[nH]c3ccc(C)cc23)cc(OC)c1OC` gave ALR inh 96, AI-2 QS mod inactive, PHOSPHO1 block inactive, HSF-1 act inactive and HSF1 inh inactive.
